The values below come from ChEMBL document CHEMBL1136980, “Synthesis of novel 3-(1-(1-substituted piperidin-4-yl)-1H-1,2,3-triazol-4-yl)-1,2,4-oxadiazol-5(4H)-one as antifungal agents” (2009).

Values after ≈ are worked out from the molar mass of the structure shown. Active and inactive are the calls of the source.

In test [1] the test system is Candida albicans. Nature of the test: Antifungal activity against Candida albicans NCIM 3471 by agar plate assay. In kind it is functional. The method in brief: (§1)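 In vitro MIC determined by standard agar plate method (cup plate format). Compounds were tested in dimethyl sulfoxide, with DMSO alone as solvent control. Miconazole and fluconazole served as reference standards.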

Test [2] relates to Fusarium oxysporum. Briefly: Antifungal activity against Fusarium oxysporum NCIM 1332 by agar plate assay. It counts as functional. An outline of the steps: as §1
For test [3], the system named is Aspergillus flavus. Briefly: Antifungal activity against Aspergillus flavus NCIM 539 by agar plate assay. In kind it is functional. The method in brief:
as §1

Test [4] relates to Aspergillus niger. Briefly: Antifungal activity against Aspergillus niger NCIM 1196 by agar plate assay. It counts as functional. An outline of the steps:
as §1

The test system of test [5] is Cryptococcus neoformans. Briefly: Antifungal activity against Cryptococcus neoformans NCIM 576 by agar plate assay. In kind it is functional. The method in brief:
as §1

The test system of test [6] is Cryptococcus neoformans. Briefly: Antifungal activity against Cryptococcus neoformans NCIM 576 at 200 ug/mL by agar plate assay. It counts as functional, organism-based.
Test [7] has as its system Candida albicans. Nature of the test: Antifungal activity against Candida albicans NCIM 3471 at 200 ug/mL by agar plate assay. It counts as functional, organism-based.
For test [8], the system named is Aspergillus flavus. Briefly: Antifungal activity against Aspergillus flavus NCIM 539 at 200 ug/mL by agar plate assay. It counts as functional, organism-based.
Test [9] deals with Aspergillus niger. Nature of the test: Antifungal activity against Aspergillus niger NCIM 1196 at 200 ug/mL by agar plate assay. It counts as functional, organism-based.

Turning to `CS(=O)(=O)N1CCC(n2cc(-c3noc(=O)[nH]3)nn2)CC1`, the MIC in [1] is 20 µg/mL (≈ 63.6 µM); in test [2], 25 µg/mL (≈ 79.5 µM); in test [3], 15 µg/mL (≈ 47.7 µM); in test [4], 10 µg/mL (≈ 31.8 µM); in test [5] it was 27.5 µg/mL (≈ 87.5 µM).

Regarding `Clc1ccc(COC(Cn2ccnc2)c2ccc(Cl)cc2Cl)c(Cl)c1` (stereo not given) [MICONAZOLE], the MIC is 25 µg/mL (≈ 60.1 µM) in [1]; 25 µg/mL (≈ 60.1 µM) in test [2]; 12.5 µg/mL (≈ 30 µM) in test [3]; 12.5 µg/mL (≈ 30 µM) in test [4]; 25 µg/mL (≈ 60.1 µM) in test [5].

For `CC(=O)N1CCC(n2cc(-c3noc(=O)[nH]3)nn2)CC1`, the MIC in [1] was found to be 60 µg/mL (≈ 216 µM); in [2], 61 µg/mL (≈ 219 µM); in [3] it was 31 µg/mL (≈ 111 µM); in [4], 31 µg/mL (≈ 111 µM); in [5], 65 µg/mL (≈ 234 µM).

`O=C(c1ccc(Cl)cc1)N1CCC(n2cc(-c3noc(=O)[nH]3)nn2)CC1`: the MIC in test [1] was 40 µg/mL (≈ 107 µM); in test [2], 55 µg/mL (≈ 147 µM); in test [3] it was 20 µg/mL (≈ 53.4 µM); in test [4] it was 25 µg/mL (≈ 66.7 µM); in test [5], 40 µg/mL (≈ 107 µM).

`O=C(c1ccccc1)N1CCC(n2cc(-c3noc(=O)[nH]3)nn2)CC1`: the MIC in test [1] was 85 µg/mL (≈ 250 µM); in test [2], 88 µg/mL (≈ 259 µM); in test [3], 42 µg/mL (≈ 123 µM); in test [4] it was 42 µg/mL (≈ 123 µM); in test [5] it was 85 µg/mL (≈ 250 µM).

For `O=c1[nH]c(-c2cn(C3CCNCC3)nn2)no1`, the MIC in [1] is 27.5 µg/mL (≈ 116 µM); in test [2], 25 µg/mL (≈ 106 µM); in [3] it was 15 µg/mL (≈ 63.5 µM); in test [4] it was 15 µg/mL (≈ 63.5 µM). In addition, in test [6], the result was inactive.

Consider `CCC(=O)N1CCC(n2cc(-c3noc(=O)[nH]3)nn2)CC1`, for which the MIC in test [1] is 85 µg/mL (≈ 291 µM); in [2], 90 µg/mL (≈ 308 µM); in [3], 42 µg/mL (≈ 144 µM); in [4] it was 42 µg/mL (≈ 144 µM); in [5], 85 µg/mL (≈ 291 µM).

Regarding `CC(C)(C)OC(=O)N1CCC(n2cc(-c3noc(=O)[nH]3)nn2)CC1`, the minimum inhibitory concentration (MIC) in [1] came out at 30 µg/mL (≈ 89.2 µM); in [2], 25 µg/mL (≈ 74.3 µM); in [3], 15 µg/mL (≈ 44.6 µM); in [4], 20 µg/mL (≈ 59.5 µM). Further, the outcome in test [6] was inactive.

Turning to `CCOC(=O)c1cn(C2CCN(C(=O)OC(C)(C)C)CC2)nn1`, the MIC in [1] is 40 µg/mL (≈ 123 µM); in [2] it was 44 µg/mL (≈ 136 µM); in test [3], 22 µg/mL (≈ 67.8 µM); in test [4], 19 µg/mL (≈ 58.6 µM); in [5], 35 µg/mL (≈ 108 µM).

As for `OC(Cn1cncn1)(Cn1cncn1)c1ccc(F)cc1F` [FLUCONAZOLE], the MIC in [1] worked out at 5 µg/mL (≈ 16.3 µM); in test [2] it was 5 µg/mL (≈ 16.3 µM); in test [3], 5 µg/mL (≈ 16.3 µM); in test [4] it was 10 µg/mL (≈ 32.7 µM); in [5] it was 5 µg/mL (≈ 16.3 µM).

Regarding `CN1CCC(n2cc(-c3noc(=O)[nH]3)nn2)CC1`, the MIC in [1] was found to be 20 µg/mL (≈ 79.9 µM); in [2], 25 µg/mL (≈ 99.9 µM); in test [3] it was 10 µg/mL (≈ 40 µM); in test [4], 12.5 µg/mL (≈ 49.9 µM); in [5], 60 µg/mL (≈ 240 µM).

Regarding `CC(C)(C)OC(=O)N1CCC(n2cc(/C(N)=N/O)nn2)CC1`, the MIC is 35 µg/mL (≈ 113 µM) in test [1]; 35 µg/mL (≈ 113 µM) in [2]; 20 µg/mL (≈ 64.4 µM) in test [3]; 20 µg/mL (≈ 64.4 µM) in test [4]; 40 µg/mL (≈ 129 µM) in test [5].

Turning to `Cc1ccc(S(=O)(=O)N2CCC(n3cc(-c4noc(=O)[nH]4)nn3)CC2)cc1`, the MIC came to 30 µg/mL (≈ 76.8 µM) in [1]; 33 µg/mL (≈ 84.5 µM) in [2]; 25 µg/mL (≈ 64 µM) in [3]; 20 µg/mL (≈ 51.2 µM) in test [4]; 40 µg/mL (≈ 102 µM) in test [5].

With `CC(C)(C)OC(=O)N1CCC(n2cc(C(N)=O)nn2)CC1`, the MIC in test [1] was 50 µg/mL (≈ 169 µM); in [2] it was 55 µg/mL (≈ 186 µM); in test [3], 27 µg/mL (≈ 91.4 µM); in [4] it was 25 µg/mL (≈ 84.6 µM); in test [5], 45 µg/mL (≈ 152 µM).

For the compound `CC(C)(C)OC(=O)N1CCC(n2cc(C#N)nn2)CC1`, the MIC was found to be 90 µg/mL (≈ 325 µM) in test [2], 55 µg/mL (≈ 198 µM) in [3] and 50 µg/mL (≈ 180 µM) in test [4]. In addition, the outcome in [7] and in [6] was inactive.

Turning to `CCCC(=O)N1CCC(n2cc(-c3noc(=O)[nH]3)nn2)CC1`, the figures for the MIC in test [1], in [2] and in [5] were 90 µg/mL (≈ 294 µM), 95 µg/mL (≈ 310 µM) and 85 µg/mL (≈ 277 µM), respectively. The result in [8] and in [9] was inactive.

In the case of `CCN1CCC(n2cc(-c3noc(=O)[nH]3)nn2)CC1`, the MIC in test [1] came out at 37 µg/mL (≈ 140 µM); in test [2] it was 39 µg/mL (≈ 148 µM); in [3], 19 µg/mL (≈ 71.9 µM); in test [4] it was 19 µg/mL (≈ 71.9 µM); in [5], 39 µg/mL (≈ 148 µM).

In general, MIC refers to the smallest concentration in the dilution series that meets the test's criterion for growth inhibition. A low value points to greater potency.
